The record followed here is ChEMBL document CHEMBL1914352, “Design, synthesis, docking, and biological evaluation of novel diazide-containing isoxazole- and pyrazole-based histone deacetylase probes” (J Med Chem, 2011).

The target in series [1] is T1, Stromelysin-1 (Homo sapiens, UniProt P08254). The experiment in a line: Inhibition of MMP3.
Series [2] concerns the target T2, Histone deacetylase (Homo sapiens) (UniProt Q13547+O15379+Q9UBN7+Q92769+Q9UQL6+Q8WUI4+Q9BY41+Q96DB2+P56524+Q9UKV0+Q969S8). Nature of the series: Inhibition of HDAC in retinoic acid-differentiated human SH-SY5Y cells assessed as increase in histone H4 acetylation at 1 uM after 24 hrs by Western blot analysis in presence of 100 uM LY294002. In kind it is cell-based.

For series [3], the target named is T3, Protein deacetylase HDAC6 (Homo sapiens, UniProt Q9UBN7).
T3 sequence (Q9UBN7 whole entry): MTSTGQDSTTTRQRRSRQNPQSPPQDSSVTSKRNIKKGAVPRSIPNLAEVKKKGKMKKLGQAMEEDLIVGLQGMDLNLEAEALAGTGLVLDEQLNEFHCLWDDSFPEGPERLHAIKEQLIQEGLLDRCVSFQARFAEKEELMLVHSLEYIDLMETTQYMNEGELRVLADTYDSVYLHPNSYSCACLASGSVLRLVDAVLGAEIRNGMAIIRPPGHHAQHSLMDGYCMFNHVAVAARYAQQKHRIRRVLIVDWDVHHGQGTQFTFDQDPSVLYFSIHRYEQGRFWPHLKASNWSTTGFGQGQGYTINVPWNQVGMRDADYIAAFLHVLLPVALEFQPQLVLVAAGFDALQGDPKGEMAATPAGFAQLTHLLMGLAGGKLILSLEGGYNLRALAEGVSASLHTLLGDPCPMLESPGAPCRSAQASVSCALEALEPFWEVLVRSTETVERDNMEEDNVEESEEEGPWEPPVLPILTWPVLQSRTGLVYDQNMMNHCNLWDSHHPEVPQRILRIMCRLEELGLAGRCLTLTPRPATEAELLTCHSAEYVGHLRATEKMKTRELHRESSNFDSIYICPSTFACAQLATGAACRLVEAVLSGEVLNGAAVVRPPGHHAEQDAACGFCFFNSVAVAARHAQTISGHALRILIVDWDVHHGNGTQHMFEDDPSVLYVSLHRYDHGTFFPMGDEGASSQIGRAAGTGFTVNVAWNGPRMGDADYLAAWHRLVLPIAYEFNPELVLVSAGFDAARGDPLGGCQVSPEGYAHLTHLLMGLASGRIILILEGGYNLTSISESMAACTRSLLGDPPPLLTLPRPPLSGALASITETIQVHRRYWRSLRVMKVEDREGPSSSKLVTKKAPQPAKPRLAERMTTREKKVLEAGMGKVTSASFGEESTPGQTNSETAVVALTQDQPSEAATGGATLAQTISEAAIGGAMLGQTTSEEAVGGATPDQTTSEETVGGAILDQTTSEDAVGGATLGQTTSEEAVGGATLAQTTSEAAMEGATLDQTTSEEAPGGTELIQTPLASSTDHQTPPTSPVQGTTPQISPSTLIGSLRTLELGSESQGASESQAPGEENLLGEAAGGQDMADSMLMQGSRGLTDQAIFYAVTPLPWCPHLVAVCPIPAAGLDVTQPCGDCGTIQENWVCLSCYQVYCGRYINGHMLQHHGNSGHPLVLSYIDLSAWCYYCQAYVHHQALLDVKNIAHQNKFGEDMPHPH
Nature of the series: Inhibition of human recombinant HDAC6 using fluorophore-conjugated substrate Boc-L-Lys(Ac)-AMC after 60 mins.

Series [4] concerns HepG2. The experiment in a line: Induction of apoptosis in human HepG2 cells assessed as hyperacetylation of p53 at 1 to 10 uM by Western blot analysis. In kind it is functional, cell-based. An outline of the steps:
(§1)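 HepG2 cells are seeded at 2.7×10^5 cells/well in D7 medium (DMEM, 7% FBS), refed after 24 h, and after 1 h at 37 °C treated with DMSO or 1, 5 or 10 µM inhibitor. Lysis is in ice-cold 1% CHAPSO buffer (50 mM Hepes pH 7.4), 45 min at 4 °C. Immunoblots are probed for cleaved caspase 3 Asp175, acetyl-Lys373 p53, total p53 and GAPDH, detected by chemiluminescence, with band densitometry.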

Series [5] relates to HeLa. Nature of the series: cells. The following applies: Homo sapiens, 72 h. In kind it is functional, cell-based.
Series [6] deals with Histone deacetylase 2 (Homo sapiens, UniProt Q92769).
For series [7], the system named is HepG2. Nature of the series: cells. In kind it is functional, cell-based. Conditions: Homo sapiens, HepG2, 24 h.
The subject of series [8] is HepG2. Nature of the series: Induction of apoptosis in human HepG2 cells assessed as cleavage of caspase 3 at 1 to 10 uM after 24 hrs by Western blot analysis. It counts as functional, cell-based. An outline of the steps:
as §1

For series [9], the target named is Histone deacetylase 3/Nuclear receptor corepressor 2 (HDAC3/NCoR2) (Homo sapiens, UniProt O15379). The experiment in a line: Inhibition of human recombinant HDAC3/NCoR2 using fluorophore-conjugated substrate Boc-L-Lys(Ac)-AMC. It counts as protein-complex assay.
Series [10] has as its target Histone deacetylase 1 (Homo sapiens, UniProt Q13547). The experiment in a line: Inhibition of human recombinant HDAC1 using fluorophore-conjugated substrate Boc-L-Lys(Ac)-AMC after 60 mins.
In series [11] the target is T4, Matrix metalloproteinase-9 (Homo sapiens, UniProt P14780). Nature of the series: Inhibition of MMP9.
Series [12] deals with HepG2. Nature of the series: Induction of apoptosis in human HepG2 cells assessed as hyperacetylation of p53 after 24 hrs by Western blot analysis. It counts as functional, cell-based. The method, boiled down:
as §1

For series [13], the target named is T2, Histone deacetylase (Homo sapiens). Nature of the series: Inhibition of HDAC in retinoic acid-differentiated human SH-SY5Y cells assessed as increase in histone H4 acetylation at 1 uM after 24 hrs by Western blot analysis. In kind it is cell-based.
For series [14], the system named is SH-SY5Y. Nature of the series: cells. In kind it is functional, cell-based. Conditions: Homo sapiens, 24 h.
For series [15], the system named is SH-SY5Y. The experiment in a line: Cytotoxicity against retinoic acid-differentiated human SH-SY5Y cells assessed as cell survival at 20 uM. It counts as cell-based. An outline of the steps:
(§2)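 SH-SY5Y cells are differentiated for 7–8 days in 1% FBS medium with 10 µM retinoic acid, then seeded at 2×10^4 cells/well in 1% FBS medium with 5 µM RA. After 24 h they go into phenol-red-free 1% FBS/RA medium with DMSO or 0.5–50 µM inhibitor, without or with 100 µM LY294002, for 24 h. Readout: XTT viability as % survival vs vehicle, four replicates ± SD, one-way ANOVA with Dunnett.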

Series [16] concerns the target T1, Stromelysin-1. The experiment in a line: Inhibition of MMP3 assessed as activity remaining at […].
Target sequence in this assay (P08254 100-477 limits assumed): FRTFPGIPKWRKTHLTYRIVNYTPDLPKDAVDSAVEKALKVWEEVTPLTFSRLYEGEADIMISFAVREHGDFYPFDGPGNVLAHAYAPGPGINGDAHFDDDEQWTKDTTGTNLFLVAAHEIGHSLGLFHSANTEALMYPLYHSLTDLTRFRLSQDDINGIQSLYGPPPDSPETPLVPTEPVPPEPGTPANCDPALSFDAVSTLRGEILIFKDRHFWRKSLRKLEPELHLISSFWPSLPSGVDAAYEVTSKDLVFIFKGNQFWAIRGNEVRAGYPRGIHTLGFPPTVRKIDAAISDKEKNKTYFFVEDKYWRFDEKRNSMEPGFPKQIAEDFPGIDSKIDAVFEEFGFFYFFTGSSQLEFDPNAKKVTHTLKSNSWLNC
Series [17] relates to SH-SY5Y. The experiment in a line: Neuroprotective activity against LY294002-induced stress in retinoic acid differentiated human SH-SY5Y cells assessed as cell survival at 1 uM. It counts as functional, cell-based. The method, boiled down:
as §2

In series [18] the target is T4, Matrix metalloproteinase-9. Nature of the series: Inhibition of MMP9 assessed as activity remaining at […].
Series [19] has as its system SH-SY5Y. The experiment in a line: Neuroprotective activity against LY294002-induced stress in retinoic acid differentiated human SH-SY5Y cells assessed as cell survival at 0.5 uM. In kind it is functional, cell-based. An outline of the steps: as §2

Molecules are shown by their SMILES. Calls of active or inactive are those of the source. The rule behind the calls is not given here. A value given as a limit tells only on which side of the number the result lay.

T4 sequence (P14780 whole entry): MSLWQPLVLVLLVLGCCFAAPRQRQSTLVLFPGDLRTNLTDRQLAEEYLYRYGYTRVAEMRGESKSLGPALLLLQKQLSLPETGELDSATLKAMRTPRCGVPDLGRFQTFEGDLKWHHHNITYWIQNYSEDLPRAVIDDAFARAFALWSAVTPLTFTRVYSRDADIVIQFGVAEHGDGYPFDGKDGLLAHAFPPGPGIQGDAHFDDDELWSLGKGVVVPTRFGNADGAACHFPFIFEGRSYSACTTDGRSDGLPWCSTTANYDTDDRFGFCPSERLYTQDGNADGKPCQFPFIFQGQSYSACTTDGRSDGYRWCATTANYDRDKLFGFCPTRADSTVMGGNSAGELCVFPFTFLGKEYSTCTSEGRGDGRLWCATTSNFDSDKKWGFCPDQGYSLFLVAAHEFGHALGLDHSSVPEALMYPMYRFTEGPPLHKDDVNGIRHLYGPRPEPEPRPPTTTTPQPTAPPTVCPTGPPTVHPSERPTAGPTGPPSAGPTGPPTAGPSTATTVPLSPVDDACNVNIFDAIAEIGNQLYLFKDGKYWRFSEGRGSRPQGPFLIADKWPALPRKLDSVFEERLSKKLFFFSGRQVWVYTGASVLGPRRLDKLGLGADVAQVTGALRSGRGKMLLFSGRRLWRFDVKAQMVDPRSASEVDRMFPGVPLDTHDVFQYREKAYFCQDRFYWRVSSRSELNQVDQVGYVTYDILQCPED
Sequence of Histone deacetylase 1 (Q13547 whole entry): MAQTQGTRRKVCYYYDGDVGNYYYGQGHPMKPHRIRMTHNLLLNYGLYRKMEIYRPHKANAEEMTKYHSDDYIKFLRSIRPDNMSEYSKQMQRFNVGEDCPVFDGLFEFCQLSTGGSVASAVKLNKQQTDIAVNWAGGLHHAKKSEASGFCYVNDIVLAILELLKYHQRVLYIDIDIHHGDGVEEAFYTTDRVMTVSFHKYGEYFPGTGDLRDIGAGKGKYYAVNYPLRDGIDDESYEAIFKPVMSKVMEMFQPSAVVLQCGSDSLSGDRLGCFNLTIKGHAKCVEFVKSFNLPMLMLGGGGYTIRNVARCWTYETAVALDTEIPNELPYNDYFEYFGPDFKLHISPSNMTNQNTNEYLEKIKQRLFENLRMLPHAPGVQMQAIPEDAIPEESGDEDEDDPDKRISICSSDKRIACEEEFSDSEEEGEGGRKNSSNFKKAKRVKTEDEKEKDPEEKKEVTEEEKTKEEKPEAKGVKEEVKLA
Sequence of Histone deacetylase 2 (Q92769 whole entry): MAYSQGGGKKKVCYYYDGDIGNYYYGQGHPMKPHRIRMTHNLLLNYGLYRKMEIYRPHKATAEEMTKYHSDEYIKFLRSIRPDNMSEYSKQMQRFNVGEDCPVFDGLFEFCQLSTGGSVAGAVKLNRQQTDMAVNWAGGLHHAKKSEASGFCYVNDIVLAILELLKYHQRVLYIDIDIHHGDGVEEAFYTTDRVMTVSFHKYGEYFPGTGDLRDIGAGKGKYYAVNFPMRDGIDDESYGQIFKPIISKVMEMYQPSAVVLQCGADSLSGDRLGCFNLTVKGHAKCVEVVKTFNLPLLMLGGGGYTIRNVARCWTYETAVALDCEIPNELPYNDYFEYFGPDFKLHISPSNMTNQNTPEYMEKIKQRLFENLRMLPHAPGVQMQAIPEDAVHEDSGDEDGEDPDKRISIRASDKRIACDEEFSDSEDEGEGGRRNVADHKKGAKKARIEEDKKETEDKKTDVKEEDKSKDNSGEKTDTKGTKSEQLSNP
Sequence of Histone deacetylase 3/Nuclear receptor corepressor 2 (HDAC3/NCoR2) (O15379 whole entry): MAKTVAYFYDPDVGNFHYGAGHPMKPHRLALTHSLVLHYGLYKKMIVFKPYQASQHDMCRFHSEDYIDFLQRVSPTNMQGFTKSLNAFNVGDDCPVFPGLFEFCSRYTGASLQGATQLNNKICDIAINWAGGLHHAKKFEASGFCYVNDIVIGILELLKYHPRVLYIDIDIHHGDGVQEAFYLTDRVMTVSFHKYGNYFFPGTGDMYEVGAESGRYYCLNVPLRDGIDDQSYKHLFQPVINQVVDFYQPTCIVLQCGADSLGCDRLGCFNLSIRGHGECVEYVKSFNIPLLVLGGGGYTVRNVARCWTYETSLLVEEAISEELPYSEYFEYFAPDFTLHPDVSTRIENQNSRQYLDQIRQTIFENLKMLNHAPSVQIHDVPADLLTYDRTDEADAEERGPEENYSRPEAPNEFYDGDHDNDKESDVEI
Sequence of Histone deacetylase 3/Nuclear receptor corepressor 2 (HDAC3/NCoR2) (Q9Y618 whole entry, further chain): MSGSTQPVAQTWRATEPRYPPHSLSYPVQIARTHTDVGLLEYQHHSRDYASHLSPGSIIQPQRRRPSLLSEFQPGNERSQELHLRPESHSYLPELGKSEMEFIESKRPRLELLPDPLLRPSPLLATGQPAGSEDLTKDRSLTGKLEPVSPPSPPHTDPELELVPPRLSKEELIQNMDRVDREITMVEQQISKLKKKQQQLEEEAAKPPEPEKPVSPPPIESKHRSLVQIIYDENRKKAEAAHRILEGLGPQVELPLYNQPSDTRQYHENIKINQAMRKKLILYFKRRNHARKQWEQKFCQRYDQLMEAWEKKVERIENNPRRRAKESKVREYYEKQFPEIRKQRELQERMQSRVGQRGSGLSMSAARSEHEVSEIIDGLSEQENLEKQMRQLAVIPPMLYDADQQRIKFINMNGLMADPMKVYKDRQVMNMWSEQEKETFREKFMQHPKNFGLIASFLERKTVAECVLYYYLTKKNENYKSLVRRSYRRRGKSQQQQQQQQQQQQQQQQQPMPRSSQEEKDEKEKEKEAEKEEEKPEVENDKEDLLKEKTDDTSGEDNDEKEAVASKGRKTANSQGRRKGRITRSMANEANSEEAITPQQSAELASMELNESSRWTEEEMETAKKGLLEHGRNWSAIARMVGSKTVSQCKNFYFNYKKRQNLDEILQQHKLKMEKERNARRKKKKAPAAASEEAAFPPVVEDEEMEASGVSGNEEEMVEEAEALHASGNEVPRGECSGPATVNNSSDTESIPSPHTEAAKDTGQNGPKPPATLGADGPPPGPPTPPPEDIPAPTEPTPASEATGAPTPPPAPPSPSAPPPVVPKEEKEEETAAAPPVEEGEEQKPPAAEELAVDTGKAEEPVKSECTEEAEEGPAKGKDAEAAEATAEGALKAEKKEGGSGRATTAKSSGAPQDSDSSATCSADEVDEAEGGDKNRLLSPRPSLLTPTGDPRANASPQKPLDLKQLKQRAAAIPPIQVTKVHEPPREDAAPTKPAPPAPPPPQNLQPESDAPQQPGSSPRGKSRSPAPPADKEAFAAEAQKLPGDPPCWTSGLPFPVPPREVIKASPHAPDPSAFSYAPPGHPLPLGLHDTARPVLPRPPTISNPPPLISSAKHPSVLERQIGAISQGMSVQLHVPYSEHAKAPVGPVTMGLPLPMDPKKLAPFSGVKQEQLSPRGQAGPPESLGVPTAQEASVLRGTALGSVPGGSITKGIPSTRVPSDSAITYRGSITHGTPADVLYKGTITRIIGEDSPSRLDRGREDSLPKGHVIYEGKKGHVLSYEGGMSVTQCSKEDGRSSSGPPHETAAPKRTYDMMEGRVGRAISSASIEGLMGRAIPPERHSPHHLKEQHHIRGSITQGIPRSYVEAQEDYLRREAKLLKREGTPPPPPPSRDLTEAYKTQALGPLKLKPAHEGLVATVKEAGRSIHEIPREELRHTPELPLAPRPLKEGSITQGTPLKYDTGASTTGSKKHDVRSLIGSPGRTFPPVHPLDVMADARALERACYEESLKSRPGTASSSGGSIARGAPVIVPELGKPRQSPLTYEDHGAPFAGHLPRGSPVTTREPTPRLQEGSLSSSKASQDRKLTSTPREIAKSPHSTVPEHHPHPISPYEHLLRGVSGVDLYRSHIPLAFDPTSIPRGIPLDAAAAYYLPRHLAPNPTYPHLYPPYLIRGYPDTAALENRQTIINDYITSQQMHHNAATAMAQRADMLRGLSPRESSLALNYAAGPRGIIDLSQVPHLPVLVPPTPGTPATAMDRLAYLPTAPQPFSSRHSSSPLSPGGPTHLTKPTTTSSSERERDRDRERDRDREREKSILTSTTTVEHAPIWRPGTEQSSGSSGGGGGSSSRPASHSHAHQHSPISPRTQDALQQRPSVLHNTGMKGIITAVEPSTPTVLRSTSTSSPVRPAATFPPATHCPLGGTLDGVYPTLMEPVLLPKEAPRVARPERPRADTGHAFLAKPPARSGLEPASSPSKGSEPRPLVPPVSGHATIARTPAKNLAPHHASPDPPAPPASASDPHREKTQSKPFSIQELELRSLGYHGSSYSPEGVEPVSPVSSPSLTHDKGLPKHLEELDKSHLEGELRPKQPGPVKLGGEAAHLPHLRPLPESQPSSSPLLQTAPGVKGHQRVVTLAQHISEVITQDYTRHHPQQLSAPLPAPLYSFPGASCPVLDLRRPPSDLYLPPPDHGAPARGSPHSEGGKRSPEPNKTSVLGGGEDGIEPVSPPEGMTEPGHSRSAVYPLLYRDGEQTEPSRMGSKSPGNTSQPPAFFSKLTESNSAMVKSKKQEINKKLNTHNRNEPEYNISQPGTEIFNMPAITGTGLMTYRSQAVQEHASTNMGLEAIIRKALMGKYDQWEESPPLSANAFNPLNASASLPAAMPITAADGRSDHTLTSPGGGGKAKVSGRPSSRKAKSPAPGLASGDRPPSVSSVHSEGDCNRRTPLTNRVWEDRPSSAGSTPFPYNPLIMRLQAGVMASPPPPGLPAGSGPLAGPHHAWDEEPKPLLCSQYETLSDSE

As for `[N-]=[N+]=NCc1cc(N=[N+]=[N-])cc(C(=O)Nc2ccc(-c3cc(C(=O)NCCCCCCC(=O)NO)no3)cc2)c1`, the IC50 in series [1] is 12100 nM; in series [3], 47 nM; in series [6], 780 nM; in series [9], 45 nM; in series [10], 82.2 nM; in [11], 22900 nM. The inhibition result in [2] and in [13] was “Active” each time. Moreover, the outcome in [4] and in series [12] was inactive. For the same compound, the EC50 is 4700 nM in [5], > 50000 nM in series [7] and > 50000 nM in series [14]. In addition, the outcome in series [8] was Active.

On to `[N-]=[N+]=NCc1cc(Cn2cc(NC(=O)CCCCCCC(=O)NO)cn2)cc(N=[N+]=[N-])c1`, for which the figures for the Activity entry in series [15], in series [16] and in series [18] were “Toxic”, > 70% and > 70%, respectively. The inhibition entry in [2] and in [13] was “Active” throughout. In addition, the concentration for half-maximal inhibition (IC50) in [3] turned out to be 274 nM; in series [6] it was 1000 nM; in series [9], 128 nM; in series [10], 99.1 nM. Moreover, the concentration giving a half-maximal response (EC50) is 15000 nM in [5], > 50000 nM in series [7] and > 50000 nM in [14]. Moreover, the outcome in series [17] and in series [19] was Active.
